Assay [1] is filed under the species Homo sapiens. Kind of assay: Selectivity ratio of IC50 for human recombinant AChE to IC50 for human recombinant BuChE.
Assay [2] is filed under the species Homo sapiens. Put plainly: Selectivity index, ratio of IC50 for human recombinant MAOB to IC50 for human recombinant MAOA. The procedure, abridged:
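Separate 30 min pre-incubations at 37 °C of serial inhibitor dilutions with recombinant human MAO-A (360 mU/mL) or MAO-B (67.5 mU/mL). Then 1 mM p-tyramine with HRP/Amplex UltraRed added, pH 7.4, and fluorescence followed ≥1 h. Index taken as IC50(MAO-B)/IC50(MAO-A); ≥3 experiments in triplicate.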

The nature of assay [3]: Antioxidant activity of the compound assessed as AAPH radical scavenging activity measured as trolox equivalent at 0.1 to 1 uM preincubated for 15 mins with fluorescein followed by addition of AAPH measured every min for 1 hr by oxygen radical absorbance capacity assay. It is filed as functional. The procedure, abridged:
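ORAC: compound diluted in 75 mM PBS pH 7.4 (0.1–1 μM) and pre-incubated 15 min at 37 °C with 70 nM fluorescein. 12 mM AAPH then added and fluorescence (ex 485/em 520) read every minute for 1 h. Net area under the decay curve converted against a trolox standard curve; melatonin as reference.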

The nature of assay [4]: Antioxidant activity of the compound assessed as inhibition of Cu2+/ascorbic acid-induced H2O2 production at 0.1 to 1 uM after 10 mins by horse-radish peroxidase/amplex red-based fluorometric method. It is filed as functional. The procedure, abridged: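 H2O2 generated by 0.2 μM Cu(II) plus 10 μM ascorbic acid, incubated 10 min at room temperature with varying compound concentrations. HRP/Amplex Red mixture then added to quantify H2O2 formed.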

Assay [5] is described as follows: Antioxidant activity of the compound assessed as DPPH radical scavenging activity after 60 mins by spectrophotometric method. It is filed as functional. The procedure, abridged:
(§1)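 DPPH scavenging: mixture shaken vigorously and left 60 min. Absorbance at 517 nm read and % activity calculated; trolox as comparator. Three replicates averaged.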

Assay [6] is described as follows: Antioxidant activity of the compound assessed as time required to induce AAPH-mediated linoleic acid peroxidation (reference value: 40 to 60 mins). It is filed as functional.
A short description of assay [7]: Antioxidant activity of the compound assessed as DPPH radical scavenging activity at 50 uM after 60 mins by spectrophotometric method. It is filed as functional. In outline:
as §1

The source made the active and inactive calls. The rule behind the calls is not given here. Where only a bound is given, the exact number is not on record here.

On to `C#CCN(CCC1CCN(Cc2ccccc2)CC1)Cc1ccc2cccc(O)c2n1`, for which the values for the Ratio IC50 in assay [1] and in assay [2] were 52 and more than 2.8, respectively.
As to `C#CCN(Cc1ccc(O)c2ncccc12)C(C#N)CCC1CCN(Cc2ccccc2)CC1` (stereo not given), in assay [2], the Ratio IC50 was 1.8.
Regarding `COc1ccc2[nH]cc(CCNC(C)=O)c2c1`, the Activity in assay [3] stood at 2.51 equiv.
Consider `C#CCN(Cc1ccc2cccc(O)c2n1)C(C#N)CCC1CCN(Cc2ccccc2)CC1` (stereo not given), for which the Ratio IC50 in assay [1] was 0.7; in assay [2], more than 9.9. Also, the inhibition entry in assay [4] is “Active”. Further, the Activity entry in assay [5] was “Dose-dependent effect”; in assay [3], 1.12 equiv. Further, the TIME in assay [6] was 0.833 to 1 h.
Regarding `Cc1c(C)c2c(c(C)c1O)CCC(C)(C(=O)O)O2` (stereo not given), the outcome in assay [7] was Active. The TIME in assay [6] was 1.67 to 2 h.
Consider `C#CCN(CCCC1CCN(Cc2ccccc2)CC1)Cc1ccc2cccc(O)c2n1`, for which the Ratio IC50 in assay [1] was 65; in assay [2] it was more than 2.7.
For `C#CCN(Cc1ccc2cccc(O)c2n1)CC1CCN(Cc2ccccc2)CC1`, in that order: 152 and more than 2.2.
For `C#CCN(Cc1ccc2cccc(O)c2n1)C(C#N)C1CCN(Cc2ccccc2)CC1` (stereo not given), in that order: 2140 and more than 9.8.
For `C#CCN(Cc1ccc2cccc(O)c2n1)C(C#N)CC1CCN(Cc2ccccc2)CC1` (stereo not given), the Ratio IC50 in assay [1] was 1650; in assay [2] it was more than 8.2.

The values above are taken from ChEMBL document CHEMBL3861952, “Donepezil-like multifunctional agents: Design, synthesis, molecular modeling and biological evaluation” (Eur J Med Chem, 2016).
